Data reported in ChEMBL document CHEMBL1124933, “Benzodiazepine receptor binding activity of 8-substituted-9-(3-substituted-benzyl)-6-(dimethylamino)-9H-purines” (J Med Chem, 1990).

Key:
[1] = molecular target: GABA-A receptor; anion channel; assay: Inhibition of specific binding of 1.5 nM [3H]diazepam to rat brain benzodiazepine receptors
Rattus norvegicus = assay: Percent change in Geller-Seifter conflict schedule was determined in Long-Evans rats after (po) administration of gavage of 25 mg/kg; type: functional
Summary of the method: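 Long-Evans rats on a modified Geller-Seifter operant conflict schedule, with conflict-period responding scored. Compounds given by oral gavage as a 0.5% methylcellulose suspension at 25 mg/kg. Chlordiazepoxide reference given at 20 mg/kg.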

| SMILES | IC50 [1] [nM] | Change (Rattus norvegicus) [%] |
| --- | --- | --- |
| CN(C)c1ncnc2c1nc(Br)n2Cc1cccc(NS(C)(=O)=O)c1 | 1500 |  |
| CN(C)c1ncnc2c1nc(O)n2Cc1cccc(NC=O)c1 | 130 | -15 |
| CNc1nc2c(N(C)C)ncnc2n1Cc1cccc(NC=O)c1 | 360 |  |
| CN(C)c1ncnc2c1nc(O)n2Cc1cccc(N)c1 | 1800 |  |
| CN(C)c1ncnc2c1nc(N(C)C)n2Cc1cccc(NC=O)c1 | 110 | 0 |
| CNc1nc2c(N(C)C)ncnc2n1Cc1ccccc1 | 17000 |  |
| CN(C)c1ncnc2c1ncn2Cc1cccc(NC=O)c1 | 34 | -2 |
| CN(C)c1ncnc2c1nc(Cl)n2Cc1cccc(N)c1 | 190 | 15 |
| COC(=O)Nc1cccc(Cn2c(Br)nc3c(N(C)C)ncnc32)c1 | 5300 |  |
| COc1nc2c(N(C)C)ncnc2n1Cc1cccc(N)c1 | 1000 | 13 |
| CN(C)c1ncnc2c1nc(N(C)C)n2Cc1ccccc1 | 5700 |  |
| COc1nc2c(N(C)C)ncnc2n1Cc1ccccc1 | 5400 |  |
| CNc1nc2c(N(C)C)ncnc2n1Cc1cccc(N)c1 | 7300 |  |
| CN(C)c1ncnc2c1nc(Br)n2Cc1cccc(NC=O)c1 | 11 | 9 |
| CN(C)c1ncnc2c1nc(N(C)C)n2Cc1cccc(N)c1 | 600 | -3 |
| Cc1nc2c(N(C)C)ncnc2n1Cc1ccccc1 | 8500 |  |
| CN(C)c1ncnc2c1nc(Br)n2Cc1cccc(N)c1 | 110 | 2 |
| CC(=O)Nc1cccc(Cn2c(Br)nc3c(N(C)C)ncnc32)c1 | 840 | 3 |
| CN(C)c1ncnc2c1nc(Br)n2Cc1ccccc1 | 3000 |  |
| CN(C)c1ncnc2c1nc(Br)n2Cc1cccc(NC(N)=O)c1 | 25 | 9 |
| CN(C)c1ncnc2c1nc(Br)n2Cc1cccc(NC(=O)c2ccccc2)c1 | 8000 |  |
